In ChEMBL document CHEMBL3124928, “Synthesis, antileishmanial activity and docking study of N'-substitutedbenzylidene-2-(6,7-dihydrothieno[3,2-c]pyridin-5(4H)-yl)acetohydrazides” (Bioorg Med Chem Lett, 2014):
Converted amounts (≈) assume the structure as drawn. The source made the active and inactive calls. The calls are words filed in the database; no cut-off is given here.

Legend:
Aspergillus niger = assay: Antifungal activity against Aspergillus niger NCIM 1196 by standard agar method; type: functional
How it was run: (§1)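 MIC determined by standard agar method, with dimethyl sulfoxide as solvent control.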

Bacillus subtilis [1] = assay: Antibacterial activity against Bacillus subtilis NCIM 2063 by standard agar method; type: functional; how it was run: as §1
Escherichia coli = assay: Antibacterial activity against Escherichia coli NCIM 2256 by standard agar method; type: functional; how it was run: as §1
Candida albicans = assay: Antifungal activity against Candida albicans NCIM 3471 by standard agar method; type: functional; how it was run: as §1
Leishmania donovani = assay: Antileishmanial activity against Leishmania donovani NHOM/IN/80/DD8 promastigotes assessed as decrease in parasite growth after 72 hrs by MTT assay; type: functional, organism-based; conditions: NHOM/IN/80/DD8, 72 h
How it was run: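 Cultured promastigotes were used, and viability was read by a modified MTT assay, with formazan yield taken as proportional to metabolically active cells. IC50 is the concentration cutting cell growth by 50%, found by graphic interpolation.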

Staphylococcus aureus [2] = assay: Antibacterial activity against Staphylococcus aureus NCIM 2901 by standard agar method; type: functional; how it was run: as §1
Pseudomonas aeruginosa [3] = assay: Antibacterial activity against Pseudomonas aeruginosa NCIM 2036 by standard agar method; type: functional; how it was run: as §1
HeLa = assay: Cytotoxicity against human HeLa cells up to 300 ug/ml after 72 hrs by MTT assay; type: cell-based
Staphylococcus aureus [4] = assay: Antibacterial activity against Staphylococcus aureus NCIM 2901 up to 300 ug/ml by standard agar method; type: functional, organism-based
Bacillus subtilis [5] = assay: Antibacterial activity against Bacillus subtilis NCIM 2063 up to 300 ug/ml by standard agar method; type: functional, organism-based
Pseudomonas aeruginosa [6] = assay: Antibacterial activity against Pseudomonas aeruginosa NCIM 2036 up to 300 ug/ml by standard agar method; type: functional, organism-based

SMILES: O=C(CN1CCc2sccc2C1)N/N=C/c1ccccc1Cl
- MIC (Aspergillus niger): 120 mg/L (≈ 359 µM)
- MIC (Bacillus subtilis [1]): 100 mg/L (≈ 300 µM)
- MIC (Escherichia coli): 25 mg/L (≈ 74.9 µM)
- MIC (Candida albicans): 60 mg/L (≈ 180 µM)
- IC50 (Leishmania donovani): 296 µM
- MIC (Staphylococcus aureus [2]): 100 mg/L (≈ 300 µM)
- MIC (Pseudomonas aeruginosa [3]): 125 mg/L (≈ 374 µM)
- Activity (HeLa): Non-toxic

SMILES: CC1(C)S[C@@H]2[C@H](NC(=O)[C@H](N)c3ccccc3)C(=O)N2[C@H]1C(=O)O [AMPICILLIN]
- MIC (Bacillus subtilis [1]): 250 mg/L (≈ 715 µM)
- MIC (Escherichia coli): 100 mg/L (≈ 286 µM)
- MIC (Staphylococcus aureus [2]): 250 mg/L (≈ 715 µM)
- MIC (Pseudomonas aeruginosa [3]): 100 mg/L (≈ 286 µM)

SMILES: OC(Cn1cncn1)(Cn1cncn1)c1ccc(F)cc1F [FLUCONAZOLE]
- MIC (Aspergillus niger): 10 mg/L (≈ 32.7 µM)
- MIC (Candida albicans): 5 mg/L (≈ 16.3 µM)

SMILES: O=C(CN1CCc2sccc2C1)N/N=C/c1ccc(O)c(O)c1
- MIC (Aspergillus niger): 75 mg/L (≈ 226 µM)
- MIC (Escherichia coli): 50 mg/L (≈ 151 µM)
- MIC (Candida albicans): 75 mg/L (≈ 226 µM)
- IC50 (Leishmania donovani): 672 µM
- MIC (Pseudomonas aeruginosa [3]): 150 mg/L (≈ 453 µM)
- Activity (HeLa): Non-toxic
- Activity (Staphylococcus aureus [4]): inactive
- Activity (Bacillus subtilis [5]): inactive

SMILES: COc1ccc(OC)c(/C=N/NC(=O)CN2CCc3sccc3C2)c1
- MIC (Aspergillus niger): 150 mg/L (≈ 417 µM)
- MIC (Bacillus subtilis [1]): 100 mg/L (≈ 278 µM)
- MIC (Escherichia coli): 125 mg/L (≈ 348 µM)
- MIC (Candida albicans): 25 mg/L (≈ 69.6 µM)
- IC50 (Leishmania donovani): 689 µM
- MIC (Staphylococcus aureus [2]): 75 mg/L (≈ 209 µM)
- MIC (Pseudomonas aeruginosa [3]): 250 mg/L (≈ 696 µM)
- Activity (HeLa): Non-toxic

SMILES: O=C(CN1CCc2sccc2C1)N/N=C/c1ccc(Cl)cc1
- MIC (Aspergillus niger): 100 mg/L (≈ 300 µM)
- MIC (Bacillus subtilis [1]): 100 mg/L (≈ 300 µM)
- MIC (Escherichia coli): 25 mg/L (≈ 74.9 µM)
- MIC (Candida albicans): 100 mg/L (≈ 300 µM)
- IC50 (Leishmania donovani): 738 µM
- MIC (Staphylococcus aureus [2]): 50 mg/L (≈ 150 µM)
- MIC (Pseudomonas aeruginosa [3]): 50 mg/L (≈ 150 µM)
- Activity (HeLa): Non-toxic

SMILES: N=C(N)c1ccc(OCCCCCOc2ccc(C(=N)N)cc2)cc1 [PENTAMIDINE]
- IC50 (Leishmania donovani): 16.1 µM

SMILES: CN(C)c1ccc(/C=N/NC(=O)CN2CCc3sccc3C2)cc1
- MIC (Aspergillus niger): 100 mg/L (≈ 292 µM)
- Activity (Pseudomonas aeruginosa [6]): inactive
- MIC (Escherichia coli): 50 mg/L (≈ 146 µM)
- MIC (Candida albicans): 40 mg/L (≈ 117 µM)
- IC50 (Leishmania donovani): 274 µM
- MIC (Staphylococcus aureus [2]): 100 mg/L (≈ 292 µM)
- Activity (HeLa): Non-toxic
- Activity (Bacillus subtilis [5]): inactive

SMILES: Clc1ccc(COC(Cn2ccnc2)c2ccc(Cl)cc2Cl)c(Cl)c1 (stereo unspecified) [MICONAZOLE]
- MIC (Aspergillus niger): 12.5 mg/L (≈ 30 µM)
- MIC (Candida albicans): 25 mg/L (≈ 60.1 µM)

SMILES: O=C(O)c1cn(C2CC2)c2cc(N3CCNCC3)c(F)cc2c1=O [CIPROFLOXACIN]
- MIC (Escherichia coli): 25 mg/L (≈ 75.4 µM)
- MIC (Staphylococcus aureus [2]): 50 mg/L (≈ 151 µM)

SMILES: COc1ccc(/C=N/NC(=O)CN2CCc3sccc3C2)c(OC)c1
- MIC (Aspergillus niger): 50 mg/L (≈ 139 µM)
- MIC (Bacillus subtilis [1]): 100 mg/L (≈ 278 µM)
- MIC (Escherichia coli): 125 mg/L (≈ 348 µM)
- MIC (Candida albicans): 25 mg/L (≈ 69.6 µM)
- IC50 (Leishmania donovani): 737 µM
- MIC (Staphylococcus aureus [2]): 75 mg/L (≈ 209 µM)
- MIC (Pseudomonas aeruginosa [3]): 250 mg/L (≈ 696 µM)
- Activity (HeLa): Non-toxic

SMILES: O=C(CN1CCc2sccc2C1)N/N=C/c1c(Cl)cccc1Cl
- MIC (Aspergillus niger): 160 mg/L (≈ 434 µM)
- MIC (Bacillus subtilis [1]): 250 mg/L (≈ 679 µM)
- MIC (Escherichia coli): 50 mg/L (≈ 136 µM)
- MIC (Candida albicans): 80 mg/L (≈ 217 µM)
- IC50 (Leishmania donovani): 645 µM
- MIC (Staphylococcus aureus [2]): 250 mg/L (≈ 679 µM)
- MIC (Pseudomonas aeruginosa [3]): 150 mg/L (≈ 407 µM)
- Activity (HeLa): Non-toxic

SMILES: N#Cc1ccc(/C=N/NC(=O)CN2CCc3sccc3C2)cc1
- MIC (Aspergillus niger): 140 mg/L (≈ 432 µM)
- MIC (Escherichia coli): 100 mg/L (≈ 308 µM)
- MIC (Candida albicans): 80 mg/L (≈ 247 µM)
- IC50 (Leishmania donovani): 694 µM
- MIC (Staphylococcus aureus [2]): 250 mg/L (≈ 771 µM)
- MIC (Pseudomonas aeruginosa [3]): 150 mg/L (≈ 462 µM)
- Activity (HeLa): Non-toxic
- Activity (Bacillus subtilis [5]): inactive

SMILES: COc1ccc(/C=N/NC(=O)CN2CCc3sccc3C2)cc1OC
- MIC (Aspergillus niger): 12.5 mg/L (≈ 34.8 µM)
- MIC (Bacillus subtilis [1]): 150 mg/L (≈ 417 µM)
- MIC (Escherichia coli): 150 mg/L (≈ 417 µM)
- MIC (Candida albicans): 37.5 mg/L (≈ 104 µM)
- IC50 (Leishmania donovani): 619 µM
- MIC (Staphylococcus aureus [2]): 150 mg/L (≈ 417 µM)
- MIC (Pseudomonas aeruginosa [3]): 200 mg/L (≈ 556 µM)
- Activity (HeLa): Non-toxic

SMILES: COc1cccc(N)c1/C=N/NC(=O)CN1CCc2sccc2C1
- MIC (Aspergillus niger): 140 mg/L (≈ 406 µM)
- Activity (Pseudomonas aeruginosa [6]): inactive
- MIC (Escherichia coli): 175 mg/L (≈ 508 µM)
- MIC (Candida albicans): 60 mg/L (≈ 174 µM)
- IC50 (Leishmania donovani): 722 µM
- MIC (Staphylococcus aureus [2]): 275 mg/L (≈ 798 µM)
- Activity (HeLa): Non-toxic
- Activity (Bacillus subtilis [5]): inactive
